Drawing on ChEMBL document CHEMBL1687824, “Overexpression of patA and patB, which encode ABC transporters, is associated with fluoroquinolone resistance in clinical isolates of Streptococcus pneumoniae” (2011), this text covers MIC90 and MIC for 1 compound.

What all share (type): functional
In test [1] the test system is Streptococcus pneumoniae. The experiment in a line: Antibacterial activity against fluoroquinolone, dye-resistant Streptococcus pneumoniae by standardized agar doubling dilution method in presence of 20 ug/ml reserpine efflux pump inhibitor. An outline of the steps:
(§1)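 MIC by agar doubling dilution following BSAC guidelines. Strains grown in brain heart infusion broth 24 h at 37°C in 5% CO2. Where an efflux pump inhibitor applies, MIC redetermined with reserpine at 20 μg/ml or sodium orthovanadate at 50 μM. Synergy taken as a fall in MIC of ≥2 dilutions with inhibitor present. Dye resistance defined relative to R6 (both dyes ≥2 dilutions higher).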

Test [2] relates to Streptococcus pneumoniae. Briefly: Antibacterial activity against fluoroquinolone, dye-resistant Streptococcus pneumoniae by standardized agar doubling dilution method. An outline of the steps: as §1
The subject of test [3] is Streptococcus pneumoniae. Briefly: Antibacterial activity against wild type Streptococcus pneumoniae R6 by standardized agar doubling dilution method in presence of 20 ug/ml reserpine efflux pump inhibitor. The essentials: as §1
In test [4] the test system is Streptococcus pneumoniae. Briefly: Antibacterial activity against wild type Streptococcus pneumoniae M3 NCTC 7466 type 2 by standardized agar doubling dilution method in presence of 20 ug/ml reserpine efflux pump inhibitor. The essentials: as §1
Test [5] concerns Streptococcus pneumoniae. The experiment in a line: Antibacterial activity against wild type Streptococcus pneumoniae M4 NCTC 7465 type 1 by standardized agar doubling dilution method in presence of 20 ug/ml reserpine efflux pump inhibitor. The essentials:
as §1

In test [6] the test system is Streptococcus pneumoniae. The experiment in a line: Antibacterial activity against wild type Streptococcus pneumoniae R6 by standardized agar doubling dilution method. An outline of the steps: as §1
Test [7] relates to Streptococcus pneumoniae. Briefly: Antibacterial activity against wild type Streptococcus pneumoniae M4 NCTC 7465 type 1 by standardized agar doubling dilution method. The essentials: as §1
Test [8] relates to Streptococcus pneumoniae. The experiment in a line: Antibacterial activity against wild type Streptococcus pneumoniae M3 NCTC 7466 type 2 by standardized agar doubling dilution method. The essentials:
as §1

The subject of test [9] is Streptococcus pneumoniae. The experiment in a line: Antibacterial activity against fluoroquinolone-resistant Streptococcus pneumoniae by standardized agar doubling dilution method. The essentials: as §1
The subject of test [10] is Streptococcus pneumoniae. The experiment in a line: Antibacterial activity against fluoroquinolone-resistant Streptococcus pneumoniae by standardized agar doubling dilution method in presence of 20 ug/ml reserpine efflux pump inhibitor. The essentials: as §1
Test [11] concerns Streptococcus pneumoniae. Briefly: Antibacterial activity against dye-resistant Streptococcus pneumoniae by standardized agar doubling dilution method. The essentials:
as §1

In test [12] the test system is Streptococcus pneumoniae. The experiment in a line: Antibacterial activity against dye-resistant Streptococcus pneumoniae by standardized agar doubling dilution method in presence of 20 ug/ml reserpine efflux pump inhibitor. The essentials:
as §1

In test [13] the test system is Streptococcus pneumoniae. Briefly: Antibacterial activity against fluoroquinolone, dye-susceptible Streptococcus pneumoniae by standardized agar doubling dilution method. The essentials: as §1
In test [14] the test system is Streptococcus pneumoniae. The experiment in a line: Antibacterial activity against fluoroquinolone, dye-susceptible Streptococcus pneumoniae by standardized agar doubling dilution method in presence of 20 ug/ml reserpine efflux pump inhibitor. An outline of the steps: as §1

Converted amounts (≈) assume the structure as drawn.

Broadly, the MIC90 is the lowest concentration that inhibits either 90% of growth or 90% of the strains tested, depending on the study. The MIC is the smallest concentration in the dilution series that meets the test's criterion for growth inhibition. As to `CCn1cc(C(=O)O)c(=O)c2cc(F)c(N3CCNCC3)cc21` [NORFLOXACIN], the MIC90 in the test on Streptococcus pneumoniae [1] is 8 µg/mL; against Streptococcus pneumoniae [2], 32 µg/mL (≈ 100 µM); against Streptococcus pneumoniae [9], 32 µg/mL (≈ 100 µM); with Streptococcus pneumoniae [10] it was 8 µg/mL; in the test on Streptococcus pneumoniae [11] it was 4 µg/mL (≈ 12.5 µM); in the test on Streptococcus pneumoniae [12], 1 µg/mL. Moreover, the MIC90 against Streptococcus pneumoniae [13] stood at 4 µg/mL (≈ 12.5 µM); with Streptococcus pneumoniae [14], 1 µg/mL. Also, the minimal inhibitory concentration (MIC) worked out at 2 µg/mL in the test on Streptococcus pneumoniae [3]; 2 µg/mL in the test on Streptococcus pneumoniae [4]; 4 µg/mL in the test with Streptococcus pneumoniae [5]; 4 µg/mL (≈ 12.5 µM) in the test with Streptococcus pneumoniae [6]; 8 µg/mL (≈ 25.1 µM) against Streptococcus pneumoniae [7]; 4 µg/mL (≈ 12.5 µM) in the test on Streptococcus pneumoniae [8]. The MIC came out at 4 µg/mL (≈ 12.5 µM) in the test on Streptococcus pneumoniae [11], 1 µg/mL in the test with Streptococcus pneumoniae [12] and 1 µg/mL in the test on Streptococcus pneumoniae [14].
